Results on three compounds are retold here after ChEMBL document CHEMBL5252633, “Quinazolinone-1,2,3-triazole-acetamide conjugates as potent α-glucosidase inhibitors: synthesis, enzyme inhibition, kinetic analysis, and molecular docking study” (RSC Med Chem, 2023).

In assay [1] the target is Maltase-glucoamylase (Homo sapiens) (UniProt O43451). The experiment in a line: Inhibition of alpha-glucosidase (unknown origin) assessed as change in Vmax using p-nitrophenyl-alpha D-glucopyranoside as substrate by Lineweaver-Burk plot analysis. The procedure, abridged: (§1)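 Initial rates were measured with p-nitrophenyl α-D-glucopyranoside at 1–16 mM and inhibitor at 0, 1.2, 2.4 and 4.8 μM. Lineweaver–Burk plots (1/V against 1/[S]) at each inhibitor level gave Km and Vmax. Ki was estimated from a plot of Km against inhibitor concentration.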

Assay [2] has the same target. Kind of assay: Inhibition of alpha-glucosidase (unknown origin) assessed as increase in Km using p-nitrophenyl-alpha D-glucopyranoside as substrate by Lineweaver-Burk plot analysis. The method in brief: as §1
Assay [3] concerns the target T1, Pancreatic triacylglycerol lipase (Homo sapiens, UniProt P16233).
T1 sequence (P16233 whole entry): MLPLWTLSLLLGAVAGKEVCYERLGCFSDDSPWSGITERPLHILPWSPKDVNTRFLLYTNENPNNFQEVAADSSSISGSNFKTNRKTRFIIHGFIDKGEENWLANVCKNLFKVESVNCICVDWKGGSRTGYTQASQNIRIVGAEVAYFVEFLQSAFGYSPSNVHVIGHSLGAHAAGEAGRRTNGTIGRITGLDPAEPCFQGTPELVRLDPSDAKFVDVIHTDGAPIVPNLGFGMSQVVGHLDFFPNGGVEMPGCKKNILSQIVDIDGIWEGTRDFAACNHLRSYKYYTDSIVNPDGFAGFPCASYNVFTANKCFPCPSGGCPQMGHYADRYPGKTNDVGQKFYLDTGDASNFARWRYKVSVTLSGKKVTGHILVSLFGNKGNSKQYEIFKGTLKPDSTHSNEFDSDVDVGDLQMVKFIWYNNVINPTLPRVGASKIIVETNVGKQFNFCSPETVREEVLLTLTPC
The experiment in a line: Inhibition of pancreatic lipase (unknown origin).

In assay [4] the target is T2, Alpha-glucosidase (Saccharomyces cerevisiae S288c, UniProt P53341+P38158+P07265). Kind of assay: Inhibition of Saccharomyces cerevisiae alpha-glucosidase using p-nitrophenyl-alpha D-glucopyranoside as substrate preincubated for 15 mins followed by substrate addition and measured after 20 mins by spectrophotometer assay. It counts as protein assay.
Assay [5] concerns the target T2, Alpha-glucosidase. The experiment in a line: Inhibition of Saccharomyces cerevisiae alpha-glucosidase assessed as inhibition constant using p-nitrophenyl-alpha D-glucopyranoside as substrate preincubated for 15 mins followed by substrate addition and measured after 20 mins by Lineweaver-burk plot analysis. Format: protein assay.

Calls of active or inactive are those of the source. The calls are words filed in the database; no cut-off is given here.

Chain of Maltase-glucoamylase (Homo sapiens) (O43451 whole entry, looked up): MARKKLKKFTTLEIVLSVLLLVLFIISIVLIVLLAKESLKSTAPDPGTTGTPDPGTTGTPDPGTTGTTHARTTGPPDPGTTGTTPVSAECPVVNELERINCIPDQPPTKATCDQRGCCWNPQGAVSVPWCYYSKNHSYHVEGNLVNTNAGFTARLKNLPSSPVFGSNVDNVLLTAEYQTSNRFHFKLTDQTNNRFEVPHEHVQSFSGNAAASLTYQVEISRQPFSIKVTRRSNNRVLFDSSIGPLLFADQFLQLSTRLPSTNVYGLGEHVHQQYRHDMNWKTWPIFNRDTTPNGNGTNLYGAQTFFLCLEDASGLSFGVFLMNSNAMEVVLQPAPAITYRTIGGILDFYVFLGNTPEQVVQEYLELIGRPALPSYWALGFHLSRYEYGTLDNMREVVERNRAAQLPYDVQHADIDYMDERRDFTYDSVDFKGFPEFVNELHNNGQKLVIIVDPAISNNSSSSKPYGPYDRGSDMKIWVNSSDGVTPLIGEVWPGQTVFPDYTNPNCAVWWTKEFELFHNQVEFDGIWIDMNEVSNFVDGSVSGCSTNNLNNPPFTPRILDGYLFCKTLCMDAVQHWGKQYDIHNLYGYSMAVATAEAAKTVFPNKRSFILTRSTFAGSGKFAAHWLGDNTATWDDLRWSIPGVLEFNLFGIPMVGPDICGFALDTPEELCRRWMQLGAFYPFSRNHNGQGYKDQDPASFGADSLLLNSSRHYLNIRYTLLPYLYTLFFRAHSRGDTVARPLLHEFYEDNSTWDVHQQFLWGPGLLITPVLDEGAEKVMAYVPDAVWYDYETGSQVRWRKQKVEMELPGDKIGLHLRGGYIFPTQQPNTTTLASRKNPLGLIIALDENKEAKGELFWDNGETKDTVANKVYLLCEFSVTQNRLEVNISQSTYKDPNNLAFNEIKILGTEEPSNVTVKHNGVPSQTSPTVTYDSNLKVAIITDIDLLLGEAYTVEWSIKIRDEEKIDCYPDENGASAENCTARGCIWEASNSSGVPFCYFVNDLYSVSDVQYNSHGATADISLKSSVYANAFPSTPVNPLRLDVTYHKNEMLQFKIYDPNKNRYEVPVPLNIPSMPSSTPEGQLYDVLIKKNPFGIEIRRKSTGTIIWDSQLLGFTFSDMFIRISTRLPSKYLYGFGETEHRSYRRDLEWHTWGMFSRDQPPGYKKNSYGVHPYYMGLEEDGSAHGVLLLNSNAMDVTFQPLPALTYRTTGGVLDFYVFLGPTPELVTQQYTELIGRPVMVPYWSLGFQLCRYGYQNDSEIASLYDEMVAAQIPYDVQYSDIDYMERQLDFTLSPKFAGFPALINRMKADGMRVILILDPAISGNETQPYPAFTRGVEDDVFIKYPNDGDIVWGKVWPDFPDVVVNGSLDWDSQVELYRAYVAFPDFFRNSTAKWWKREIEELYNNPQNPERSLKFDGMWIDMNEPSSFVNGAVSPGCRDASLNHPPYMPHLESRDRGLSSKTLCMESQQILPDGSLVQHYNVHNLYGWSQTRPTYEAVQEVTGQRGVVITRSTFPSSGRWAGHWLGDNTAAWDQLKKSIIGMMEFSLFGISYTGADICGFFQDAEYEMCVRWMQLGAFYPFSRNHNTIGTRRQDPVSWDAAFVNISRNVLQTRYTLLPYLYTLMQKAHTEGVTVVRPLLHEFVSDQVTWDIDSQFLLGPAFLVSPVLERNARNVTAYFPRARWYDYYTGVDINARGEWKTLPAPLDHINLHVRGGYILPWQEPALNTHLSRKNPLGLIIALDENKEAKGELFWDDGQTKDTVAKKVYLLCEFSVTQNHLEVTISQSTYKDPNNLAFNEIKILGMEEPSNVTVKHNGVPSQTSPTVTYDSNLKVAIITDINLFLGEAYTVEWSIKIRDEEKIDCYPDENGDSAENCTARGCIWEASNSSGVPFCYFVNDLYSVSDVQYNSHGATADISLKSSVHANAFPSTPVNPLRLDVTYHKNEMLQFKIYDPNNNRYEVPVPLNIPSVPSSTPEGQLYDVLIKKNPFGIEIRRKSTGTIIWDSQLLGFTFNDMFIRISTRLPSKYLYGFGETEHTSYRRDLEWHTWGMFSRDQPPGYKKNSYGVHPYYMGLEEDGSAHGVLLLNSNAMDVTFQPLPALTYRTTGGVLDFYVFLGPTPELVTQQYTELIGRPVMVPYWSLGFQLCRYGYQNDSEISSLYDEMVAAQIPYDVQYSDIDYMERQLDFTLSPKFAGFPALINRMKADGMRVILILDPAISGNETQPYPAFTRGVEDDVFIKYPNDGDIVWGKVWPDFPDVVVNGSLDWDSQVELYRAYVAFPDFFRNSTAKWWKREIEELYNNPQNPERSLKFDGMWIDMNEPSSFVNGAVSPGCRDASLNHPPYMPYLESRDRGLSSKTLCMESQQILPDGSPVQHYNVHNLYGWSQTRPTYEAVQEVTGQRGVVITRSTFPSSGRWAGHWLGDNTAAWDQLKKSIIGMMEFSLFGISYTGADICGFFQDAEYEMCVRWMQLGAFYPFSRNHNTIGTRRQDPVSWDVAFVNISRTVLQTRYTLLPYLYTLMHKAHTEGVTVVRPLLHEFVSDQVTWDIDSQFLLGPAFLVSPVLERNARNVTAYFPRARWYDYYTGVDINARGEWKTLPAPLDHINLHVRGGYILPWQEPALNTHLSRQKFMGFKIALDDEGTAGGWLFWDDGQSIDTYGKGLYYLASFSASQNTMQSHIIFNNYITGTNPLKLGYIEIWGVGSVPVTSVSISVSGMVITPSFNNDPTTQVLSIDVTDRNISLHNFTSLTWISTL

Take `Cc1ccc(NC(=O)Cn2cc(COc3ccc(C4Nc5ccccc5C(=O)N4Nc4ccccc4)cc3)nn2)c(C)c1` (stereo not given): the inhibition result in assay [1] is “inactive”. For the same compound, the inhibition result in assay [2] is “Active”.
In assay [3], `O=C(Cn1c(Cc2ccc(Br)cc2)nc2ccccc2c1=O)NNC(=O)c1cc2ccccc2oc1=O` registered an IC50 of 2.8 µM.
In assay [4], `O=C(Cn1c(-c2ccc(Cl)cc2)nc2ccccc2c1=O)N/N=C\c1cn(-c2ccccc2)nc1-c1ccc(Br)cc1` had an IC50 of 60.5 µM. For the same compound, in assay [5], the Ki worked out at 56 µM.

What is called IC50 is the concentration that inhibits the measured activity by half. A lower IC50 goes with greater potency in that assay. A word on the Ki: it is a dissociation constant, usually derived from enzyme kinetics or from competition with a known ligand.
